For 4 compounds, inhibition and Activity results are on record in ChEMBL document CHEMBL4354819, “Discovery of Novel Small Molecule Dual Inhibitors Targeting Toll-Like Receptors 7 and 8” (J Med Chem, 2019).

Calls of active or inactive are those of the source. The calls are words filed in the database; no cut-off is given here.

Series [1] has as its target Toll-like receptor 7 (Mus musculus) (UniProt P58681). The series is described as follows: Inhibition of endogenous mouse TLR7 in mouse RAW264.7 cells assessed as resiquimod-induced NO production at 1.25 uM incubated for 18 to 24 hrs.
Series [2] has as its system THP-1. Description: Cytotoxicity against human THP1 cells transfected with human TLR7/8 assessed as reduction in cell viability at 100 uM incubated for 16 hrs by WST-1 assay. It counts as cell-based. Conditions: thp-1, 16 h.
Series [3] has as its system THP-1. The series is described as follows: Inhibition of IFN mediated immune response in human THP1 cells assessed as inhibition of 3p-hpRNA-induced RIG1 signalling pathway at 20 uM incubated for 16 hrs by luciferase assay. In kind it is functional, cell-based. The method, boiled down: (§1)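 THP1-Dual monocytes carrying Lucia luciferase and SEAP reporters were stimulated with 3p-hpRNA (RIG-I agonist) or Y-form dsDNA G3-YSD (cGAS agonist), with or without compound. Secreted Lucia luciferase luminescence was measured as the type I IFN read-out. Mean ± s.d., n = 3 independent experiments.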

The subject of series [4] is THP-1. The series is described as follows: Inhibition of IFN mediated immune response in human THP1 cells assessed as inhibition of 3p-hpRNA-induced RIG1 signalling pathway at 5 to 20 uM incubated for 16 hrs by luciferase assay. It counts as functional, cell-based. Put shortly: as §1
Series [5] concerns the target T1, Toll-like receptor 7 (Homo sapiens) (UniProt Q9NYK1).
T1 sequence (whole entry): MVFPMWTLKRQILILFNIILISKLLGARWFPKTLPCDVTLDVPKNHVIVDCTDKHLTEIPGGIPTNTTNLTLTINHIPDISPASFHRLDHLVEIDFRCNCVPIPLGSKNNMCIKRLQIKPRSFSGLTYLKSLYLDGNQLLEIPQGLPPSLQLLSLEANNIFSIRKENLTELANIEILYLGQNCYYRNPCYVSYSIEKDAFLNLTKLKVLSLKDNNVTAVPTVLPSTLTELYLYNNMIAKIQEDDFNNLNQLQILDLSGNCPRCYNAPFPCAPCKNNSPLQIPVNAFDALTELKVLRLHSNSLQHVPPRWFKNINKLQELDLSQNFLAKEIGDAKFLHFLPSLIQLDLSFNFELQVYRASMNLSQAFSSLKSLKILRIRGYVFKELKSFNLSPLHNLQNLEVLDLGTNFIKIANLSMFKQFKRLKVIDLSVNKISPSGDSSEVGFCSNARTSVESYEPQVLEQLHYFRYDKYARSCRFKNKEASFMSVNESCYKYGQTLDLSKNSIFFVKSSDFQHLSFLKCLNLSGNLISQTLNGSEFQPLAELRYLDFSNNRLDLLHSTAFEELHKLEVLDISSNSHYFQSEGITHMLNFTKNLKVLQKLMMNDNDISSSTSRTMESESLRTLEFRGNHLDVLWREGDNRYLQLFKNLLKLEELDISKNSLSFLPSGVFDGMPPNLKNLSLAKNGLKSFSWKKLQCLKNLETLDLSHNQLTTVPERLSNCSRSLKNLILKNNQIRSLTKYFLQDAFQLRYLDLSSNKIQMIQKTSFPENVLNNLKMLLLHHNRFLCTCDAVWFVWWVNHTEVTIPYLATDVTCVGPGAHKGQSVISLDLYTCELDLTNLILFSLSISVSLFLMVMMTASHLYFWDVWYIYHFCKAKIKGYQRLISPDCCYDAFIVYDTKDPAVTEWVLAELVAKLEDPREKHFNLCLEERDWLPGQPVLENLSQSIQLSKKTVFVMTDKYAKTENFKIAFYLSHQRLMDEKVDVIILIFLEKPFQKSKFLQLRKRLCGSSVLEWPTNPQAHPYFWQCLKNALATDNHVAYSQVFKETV
The series is described as follows: Inhibition of human TLR7 expressed in HEK293 cells assessed as reduction in resiquimod-induced NFkappaB production at 5 to 20 uM incubated for 16 hrs by quanti-blue SEAP assay. In kind it is cell-based. The method, boiled down: (§2)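 Selectivity panel in stably transfected HEK 293-Blue cells, each overexpressing one human TLR with an inducible SEAP reporter. Agonists: Pam3CSK4 (TLR1/2), Pam2CSK4 (TLR2/6), poly(I:C) (TLR3), LPS (TLR4), R848 (TLR7/8), ODN 2006 (TLR9). Cells were exposed to compound for 16 h. Activity = (raw − untreated)/(ligand + solvent − untreated), with ligand + solvent set as 100%.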

Series [6] addresses T2, Toll-like receptor 9 (Homo sapiens) (UniProt Q9NR96).
T2 sequence (whole entry): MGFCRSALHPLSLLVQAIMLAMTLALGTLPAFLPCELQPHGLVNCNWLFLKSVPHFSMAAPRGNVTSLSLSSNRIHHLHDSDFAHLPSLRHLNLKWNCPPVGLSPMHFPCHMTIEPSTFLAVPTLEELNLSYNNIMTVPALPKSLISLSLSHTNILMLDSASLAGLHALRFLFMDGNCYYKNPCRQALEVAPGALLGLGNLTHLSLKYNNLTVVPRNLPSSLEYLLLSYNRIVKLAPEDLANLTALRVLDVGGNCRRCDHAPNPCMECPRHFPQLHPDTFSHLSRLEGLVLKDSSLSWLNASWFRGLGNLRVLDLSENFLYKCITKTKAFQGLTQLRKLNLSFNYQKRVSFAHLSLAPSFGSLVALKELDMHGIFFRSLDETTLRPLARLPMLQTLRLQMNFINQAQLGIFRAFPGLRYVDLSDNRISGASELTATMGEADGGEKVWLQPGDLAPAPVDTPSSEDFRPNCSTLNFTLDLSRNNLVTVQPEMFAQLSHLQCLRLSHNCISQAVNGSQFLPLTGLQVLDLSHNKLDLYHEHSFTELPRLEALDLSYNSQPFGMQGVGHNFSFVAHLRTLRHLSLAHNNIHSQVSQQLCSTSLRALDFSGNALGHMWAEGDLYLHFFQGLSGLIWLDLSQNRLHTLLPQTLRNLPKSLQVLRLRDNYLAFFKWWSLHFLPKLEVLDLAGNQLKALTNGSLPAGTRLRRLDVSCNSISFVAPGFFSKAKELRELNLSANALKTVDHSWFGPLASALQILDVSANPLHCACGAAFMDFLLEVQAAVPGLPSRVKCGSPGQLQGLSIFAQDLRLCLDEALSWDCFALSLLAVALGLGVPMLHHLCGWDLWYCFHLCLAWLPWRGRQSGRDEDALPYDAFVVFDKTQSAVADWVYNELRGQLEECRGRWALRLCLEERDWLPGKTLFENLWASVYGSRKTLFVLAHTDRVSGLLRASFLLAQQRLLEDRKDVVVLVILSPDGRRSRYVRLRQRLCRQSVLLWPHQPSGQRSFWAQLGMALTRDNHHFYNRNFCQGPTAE
The series is described as follows: Inhibition of human TLR9 expressed in HEK293 cells assessed as reduction in ODN-2006-induced NFkappaB production at 1.5 uM incubated for 16 hrs by quanti-blue SEAP assay. It counts as cell-based. The method, boiled down:
as §2

Series [7] deals with Toll-like receptor 4 (Homo sapiens) (UniProt O00206). Description: Inhibition of human TLR4 expressed in HEK293 cells assessed as reduction in LPS-induced NFkappaB production at 1.5 to 5 uM incubated for 16 hrs by quanti-blue SEAP assay. It counts as cell-based. The method, boiled down: as §2
Chain of Toll-like receptor 4 (Homo sapiens) (O00206 whole entry): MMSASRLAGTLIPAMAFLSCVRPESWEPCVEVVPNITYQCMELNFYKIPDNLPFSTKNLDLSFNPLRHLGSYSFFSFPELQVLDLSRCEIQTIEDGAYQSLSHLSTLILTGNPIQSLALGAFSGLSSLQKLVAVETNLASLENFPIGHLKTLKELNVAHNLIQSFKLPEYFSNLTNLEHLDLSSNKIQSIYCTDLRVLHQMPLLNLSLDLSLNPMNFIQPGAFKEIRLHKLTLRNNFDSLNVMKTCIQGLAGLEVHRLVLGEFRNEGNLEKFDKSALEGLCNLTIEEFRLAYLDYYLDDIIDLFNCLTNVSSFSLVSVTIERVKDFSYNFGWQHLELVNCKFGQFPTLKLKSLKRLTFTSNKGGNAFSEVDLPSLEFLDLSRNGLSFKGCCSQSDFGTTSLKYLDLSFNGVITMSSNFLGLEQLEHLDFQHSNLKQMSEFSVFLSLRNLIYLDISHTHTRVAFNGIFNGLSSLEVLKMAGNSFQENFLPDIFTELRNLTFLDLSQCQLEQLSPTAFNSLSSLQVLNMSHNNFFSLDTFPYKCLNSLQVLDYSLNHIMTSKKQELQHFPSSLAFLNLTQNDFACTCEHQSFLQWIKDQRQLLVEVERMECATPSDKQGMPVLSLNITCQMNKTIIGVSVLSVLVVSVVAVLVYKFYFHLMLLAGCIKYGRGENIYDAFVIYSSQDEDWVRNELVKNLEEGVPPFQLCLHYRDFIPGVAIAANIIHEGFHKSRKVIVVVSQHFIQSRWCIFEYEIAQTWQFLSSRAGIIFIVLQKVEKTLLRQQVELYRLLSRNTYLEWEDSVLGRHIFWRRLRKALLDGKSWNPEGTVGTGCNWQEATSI
The next series concerns HEK293. The series is described as follows: Cytotoxicity against human HEK293 cells transfected with human TLR8 assessed as reduction in cell viability up to 5 uM incubated for 16 hrs by WST-1 assay. It counts as cell-based. As to conditions: hek293, 16 h.

Chain of Toll-like receptor 7 (Mus musculus) (P58681 whole entry, looked up): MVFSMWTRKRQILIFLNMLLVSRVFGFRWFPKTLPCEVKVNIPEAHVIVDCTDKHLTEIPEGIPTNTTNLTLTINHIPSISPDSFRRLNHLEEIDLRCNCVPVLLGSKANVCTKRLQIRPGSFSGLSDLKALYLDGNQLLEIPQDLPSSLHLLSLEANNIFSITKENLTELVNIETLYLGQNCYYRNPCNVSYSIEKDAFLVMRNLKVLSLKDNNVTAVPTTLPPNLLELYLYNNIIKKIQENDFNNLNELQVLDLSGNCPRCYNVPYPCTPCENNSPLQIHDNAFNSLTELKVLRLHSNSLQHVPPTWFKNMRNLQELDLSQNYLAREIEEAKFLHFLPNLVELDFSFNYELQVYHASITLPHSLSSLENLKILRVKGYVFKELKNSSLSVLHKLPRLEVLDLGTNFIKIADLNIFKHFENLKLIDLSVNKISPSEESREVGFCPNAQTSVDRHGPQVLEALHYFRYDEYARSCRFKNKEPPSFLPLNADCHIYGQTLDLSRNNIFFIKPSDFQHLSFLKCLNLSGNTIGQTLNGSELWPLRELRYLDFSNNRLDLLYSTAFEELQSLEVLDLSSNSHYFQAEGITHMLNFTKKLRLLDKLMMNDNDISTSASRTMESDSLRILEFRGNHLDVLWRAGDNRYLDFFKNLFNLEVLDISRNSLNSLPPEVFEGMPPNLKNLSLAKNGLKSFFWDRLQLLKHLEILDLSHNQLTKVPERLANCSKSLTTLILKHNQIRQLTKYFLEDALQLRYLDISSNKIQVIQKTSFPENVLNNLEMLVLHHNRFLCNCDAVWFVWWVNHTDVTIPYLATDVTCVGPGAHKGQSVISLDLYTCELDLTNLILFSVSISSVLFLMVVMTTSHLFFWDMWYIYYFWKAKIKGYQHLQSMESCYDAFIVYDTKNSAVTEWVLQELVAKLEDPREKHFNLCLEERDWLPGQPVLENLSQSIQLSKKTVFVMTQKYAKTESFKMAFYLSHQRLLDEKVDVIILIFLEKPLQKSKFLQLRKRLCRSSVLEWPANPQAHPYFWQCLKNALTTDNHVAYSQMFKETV

For `O=C(Nc1ccc(Oc2cc(C(F)(F)F)cc(C(F)(F)F)c2)cc1)c1c(F)cccc1I`, in series [1], the inhibition result is “inactive”.

For `O=[N+]([O-])c1c(I)cccc1Oc1ccc(-c2nnco2)cc1`, the Activity entry with THP-1 [2] is listed as “Toxic”. In addition, the inhibition entry with THP-1 [3] is “Active”.

On to `O=C(Nc1ccc(Oc2cncc(C(F)(F)F)c2)cc1)c1c(F)cccc1Cl`, for which the inhibition result (in the series on THP-1 [4]; in series [5]) was “Active” in each case.

With `O=C(Nc1ccc(Oc2cc(C(F)(F)F)cc(C(F)(F)F)c2)cc1)c1c(F)cccc1Cl`, the inhibition result in series [6] and in series [7] was “inactive” throughout. Moreover, the Activity entry with HEK293 is reported as “Non-Toxic”.
